Assay results gathered from unrelated publications.
Protocols differ between the studies behind these lines.
Target: Phosphorylase b kinase gamma catalytic chain, skeletal muscle/heart isoform (PHKG1, Homo sapiens, UniProt Q16816)

`Nc1nc(Nc2ccccc2)sc1C(=O)c1c(F)cccc1F` has a remaining activity of 88% (enzyme activity, inhibitor; 10 µM).
For `CCCOc1ccc([C@H]2[C@H](C(=O)O)[C@@H](c3ccc4c(c3)OCO4)CN2CC(=O)Nc2c(CC)cccc2CC)cc1`, the remaining binding was 99% (cell-free assay, competition with immobilised ligand; 1 µM).
With `c1ccc(CNc2nc(N3CCOc4ccccc43)nc3c2CCCC3)cc1` the inhibition was 2% (target engagement in cells, inhibitor, chemoproteomics; 20 mM).
For `O=C(Nc1cnn(-c2csc(C(=O)NC3COC3)c2)c1)Nc1c(F)cccc1Cl`, the remaining activity was 91.2% (enzyme activity, inhibitor; 5 µM).
`Cn1c(=O)n(-c2ccc(C(C)(C)C#N)cc2)c2c3cc(-c4cnc5ccccc5c4)ccc3ncc21` has a remaining activity of 95% (enzyme activity, inhibitor; 10 µM).
With `O=C1Nc2ccc(Cl)cc2C1=Cc1cc(Cl)c(O)c(Cl)c1` the remaining signal was 86.4% (cell-free assay; 0.5 µM).
`FC(F)c1nc2ccccc2n1-c1nc(N2CCOCC2)nc(N2CCOCC2)n1` gave a remaining activity of 94% (enzyme activity, inhibitor; 10 µM).
The remaining binding of `O=C(Nc1cnc(Oc2ccc(F)cc2)nc1)N1CCc2ncccc2[C@@H]1c1ccc(F)cc1` is reported as 100% (cell-free assay, competition with immobilised ligand; 1 µM).
`Cc1sc(C(=O)NC2COC2)cc1-n1cc(NC(=O)Nc2c(F)cccc2Cl)cn1` gave a remaining activity of 84% (enzyme activity, inhibitor; 10 µM).
For `CC(C)(C)c1nc2c(s1)c1nc(N)ncc1c1ccc(NS(=O)(=O)c3c(F)cccc3F)c(F)c12`, the remaining activity was 98% (enzyme activity, inhibitor, radiometric; 1 µM).
`Nc1nc(NC2CCCCC2)sc1C(=O)c1ccccc1` has a remaining activity of 105% (enzyme activity, inhibitor; 10 µM).
With `CN(C)C(=O)Cn1cc(-c2nc([C@@](C)(c3ccc(-c4cnc(N)nc4)cc3)C3CC3)no2)cn1` the remaining binding was 77% (cell-free assay, competition with immobilised ligand; 1 µM).
With `CN1CC(Oc2cnc(C#N)cc2-c2ccn3nc(NC(=O)C4CC4)cc3c2)C1` the inhibition was 8% (enzyme activity, inhibitor; 1 µM).
The remaining binding of `COc1cccc(CNC(=O)c2nc3scc(COCc4ccc(C(=O)O)cc4)c3c(=O)[nH]2)c1` is reported as 100% (cell-free assay, competition with immobilised ligand; 1 µM).
For `CCCCNc1ncc2c(-c3ccc(F)cc3)nn(C[C@H]3CC[C@H](N)CC3)c2n1`, the inhibition was 26.4% (target engagement in cells, inhibitor, chemoproteomics; 20 mM).
With `CC(C)(O)[C@H]1CC[C@H](Nc2ccc3ncc(-c4cccc(C(F)(F)F)c4)n3n2)CC1` the remaining activity was 84.1% (enzyme activity, inhibitor; 1 µM).
For `Cc1c(C(=O)O)cc(-c2ccc(C3CCNCC3)cc2)c2ccc(-c3ccc(C(F)(F)F)cc3)cc12`, the remaining binding was 100% (cell-free assay, competition with immobilised ligand; 1 µM).
With `COc1cc(Cl)c(C(=O)N[C@@H](CN[C@H]2CC[C@@H](N)CC2)Cc2ccc(C#N)cc2)cc1-c1ccc(CN[C@H](C)c2ccc(C)cc2)o1` the remaining activity was 68% (enzyme activity, inhibitor; 1 µM).
With `NS(=O)(=O)c1cc(NC(=O)Cc2ccccc2)ccc1Oc1cccc(Cl)c1` the remaining binding was 87% (cell-free assay, competition with immobilised ligand; 1 µM).
For `COc1cc2ncnc(Nc3ccc(Oc4ccccc4)c(C)c3C)c2cc1OC`, the inhibition was 2% (enzyme activity, inhibitor; 1 µM).
